Published values pooled from the literature.
Compare with care: the assays were run in different laboratories.
Target: Serine/threonine-protein kinase 35 (STK35, Homo sapiens, UniProt Q8TDR2)

C[C@H]1CCN(c2nccc(-c3cnn4ncccc34)n2)C1  remaining binding (binding; 1 µM): 100%
COc1cnc(Nc2cccc(S(N)(=O)=O)c2)nc1N1CCN(c2ccccc2)CC1  remaining binding (binding; competition with immobilised ligand; 1 µM): 100%
COc1ncc2cc3ccccc3nc2c1C#N  remaining binding (cell-free assay; competition with immobilised ligand; 5 µM): 98%
O=C(Nc1cccnn1)N1CCC(=Cc2cccc(Oc3ccc(C(F)(F)F)cn3)c2)CC1  remaining binding (cell-free assay; competition with immobilised ligand; 1 µM): 100%
c1cnn2ncc(-c3ccnc(N4CCC45COC5)n3)c2c1  remaining binding (binding; 1 µM): 100%
Cc1cnc(Nc2ccc(C(=O)N3CCC(N4CCCC4)CC3)cc2)nc1-c1cc2ccccc2s1  remaining binding (binding; competition with immobilised ligand; 1 µM): 79%
COc1cnc(Nc2cccc(S(N)(=O)=O)c2)nc1N1CCN(c2ccccc2)C(=O)C1  remaining binding (binding; competition with immobilised ligand; 1 µM): 100%
Cc1cnn2ncc(-c3ccnc(N(C)C)n3)c2c1  remaining binding (binding; 1 µM): 100%
COc1cc(-c2cn(C3CCc4c(F)cccc4N(CC(F)(F)F)C3=O)nn2)ccc1-n1cnc(C)c1 (stereo not shown)  remaining binding (cell-free assay; competition with immobilised ligand; 1 µM): 100%
CN(C)c1nccc(-c2cnn3ncccc23)n1  remaining binding (binding; 1 µM): 100%
c1cncc(-c2cccc(Nc3nccc(NC4CCCCC4)n3)c2)c1  remaining binding (binding; competition with immobilised ligand; 10 µM): 86%
O=C(Nc1c[nH]nc1C(=O)NC1CCNCC1)c1cc(F)cc(F)c1  remaining binding (binding; competition with immobilised ligand; 1 µM): 100%
CC1=C(C#N)[C@@H](c2ccc3[nH]nc(C)c3c2)C(C#N)=C(c2ccc(Cl)cc2)N1  remaining binding (cell-free assay; competition with immobilised ligand; 1 µM): 100%
CN(CCCC(F)(F)F)c1nccc(-c2cnn3ncccc23)n1  remaining binding (binding; 1 µM): 100%
CN1CCN(c2cnc3c(C4CCN(C(=O)c5ccc(OC(F)(F)F)cc5N)CC4)ncnc3c2)CC1  remaining binding (cell-free assay; competition with immobilised ligand; 1 µM): 100%
O=C(NCCCN1CCOCC1)c1ccc(Nc2ncc(Cl)c(-c3ccc(Cl)s3)n2)cc1  remaining binding (binding; competition with immobilised ligand; 1 µM): 100%
CCOC(=O)c1cc2cc(-c3cc(C(=O)NCc4ccc(C(=O)O)cc4)nn3C)ccc2[nH]1  remaining binding (cell-free assay; competition with immobilised ligand; 0.1 µM): 94%
N[C@@H]1CCN(c2nccc(-c3cnn4ncccc34)n2)C1  remaining binding (binding; 1 µM): 100%
Cn1nc(C(F)(F)F)cc1-c1cnc(N2CCc3cc(S(=O)(=O)Nc4c(F)cc(Cl)cc4F)cc(N4CCCC4=O)c32)nc1  remaining binding (cell-free assay; competition with immobilised ligand; 1 µM): 100%
CC1CCCN1c1nccc(-c2cnn3ncccc23)n1 (stereo not shown)  remaining binding (binding; 1 µM): 88%
O=C(c1ccc(Nc2ncc(Cl)c(-c3ccc(Cl)s3)n2)cc1)N1CCC(N2CCCC2)CC1  remaining binding (binding; competition with immobilised ligand; 1 µM): 99%
CN(C(=O)c1ccccc1)c1cc(N(C)c2ccc3c(c2)CCc2ccc(C(=O)NCCN4CCOCC4)cc2C3=O)ccc1F  remaining binding (cell-free assay; competition with immobilised ligand; 1 µM): 100%
